DAGLB inh: blocks human DAGLB lipase activity; actives 0.059% (n = 340,000); AID 504411; HEK293T DAGLB membrane lysate, EnzChek fluorogenic substrate; inhibition, % at 5.17 µM; Q8NCG7; in the data active = inhibition above about 34%
Target sequence (Q8NCG7 whole entry, looked up): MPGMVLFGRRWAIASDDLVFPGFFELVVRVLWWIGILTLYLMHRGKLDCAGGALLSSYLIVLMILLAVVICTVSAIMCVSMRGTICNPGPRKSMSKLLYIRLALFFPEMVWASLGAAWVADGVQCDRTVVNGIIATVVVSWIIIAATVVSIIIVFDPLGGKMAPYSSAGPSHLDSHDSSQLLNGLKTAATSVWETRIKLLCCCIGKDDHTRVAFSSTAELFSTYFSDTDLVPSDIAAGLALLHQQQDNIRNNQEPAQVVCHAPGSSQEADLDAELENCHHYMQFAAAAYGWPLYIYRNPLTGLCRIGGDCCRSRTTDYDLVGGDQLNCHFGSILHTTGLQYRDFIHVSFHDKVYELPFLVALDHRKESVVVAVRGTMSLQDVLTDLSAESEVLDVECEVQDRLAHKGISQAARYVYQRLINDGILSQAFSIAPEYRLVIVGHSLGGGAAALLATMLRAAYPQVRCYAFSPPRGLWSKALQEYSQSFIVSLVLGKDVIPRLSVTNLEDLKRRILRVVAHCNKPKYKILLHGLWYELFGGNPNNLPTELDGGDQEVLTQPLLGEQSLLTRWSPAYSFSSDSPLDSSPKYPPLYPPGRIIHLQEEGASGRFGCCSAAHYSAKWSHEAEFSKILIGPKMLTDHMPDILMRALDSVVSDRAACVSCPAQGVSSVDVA
Tn7 DDE FP: DD(E)-Tn7 binding inhibition, primary FP screen. P02675. FP displacement of FITC-Tn7 peptide from fibrin DD(E); 0% = median of compound wells per plate. inhibition, % at 8.3 µM. actives 0.13% (n = 370,000). AID 720508;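 active = inhibition above the mean of compounds falling within the control limits plus 3 SD of them, cut at about 14% in these data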
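Assay system: Fibrin-DD(E) protein isolated from polymerized human fibrin clots; read-out basis: percent inhibition; medium: Tris/NaCl/CaCl2 buffer, pH 7.8; signal: FP measurement; incubation: 10 min plus 3 h, room temperature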
H9c2 TAG inh: reduces triacylglycerol accumulation in H9c2 cells; AID 651582; inhibition, % at 12.5 µM; actives 0.66% (n = 230,000); Nile Red lipid (TAG) fluorescence; cells loaded with 200 µM oleic acid;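 active = pattern-corrected inhibition of lipid staining of at least 50% with the nuclear-stain viability signal not falling by more than 50%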
MT1-MMP act inh: inhibitors of human MT1-MMP activation; HT1080 RFP-PRO-GFP cells, GFP/RFP ratio fluorescence, overnight; percent of plate control window, DMSO zero; GFP/RFP ratio change, % at 20 µM; actives 0.061% (n = 360,000);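 active = GFP/RFP ratio change of at least 30% with cell ATP level not reduced by more than half and red fluorescence within 50% of control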
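Assay system – RFP-PRO-GFP reporter HT1080 cells · Compound dosing – single dose of 20 µM compound, 1% DMSO final · Incubation – overnight compound exposure at 37 °C · Measure – GFP/RFP fluorescence ratio · Benchmarks – DMSO wells and RFP-L50D-GFP cells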
DDE Tn6 FP inh: DD(E)-Tn6 binding inhibition, primary FP screen | P02675 | Fibrin DD(E) TRITC-Tn6 fluorescence polarization displacement | inhibition, % at 8.3 µM | actives 0.21% (n = 370,000) | AID 720509;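 active = inhibition above a per-campaign cutoff: mean of compounds within control limits plus 3 SD, cut at about 15% in these data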
H9c2 protect: protects H9c2 cardiomyocytes from peroxide injury; AID 588492; protection from H2O2 cell death, % at 20 µM; H2O2 injury protection, ATPLite, 2 h; actives 0.63% (n = 360,000);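 active = compounds giving at least 50% protection of heart cells from peroxide-induced death in the single-dose screen, raw or plate-pattern-corrected value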
Numbers stand for hits; – = inactive; · = no result given. Rows were chosen to be rich in hits. Some 1.4% of all compounds tested hit in one or more screens of this group.

SMILES	DAGLB inh	Tn7 DDE FP	H9c2 TAG inh	MT1-MMP act inh	DDE Tn6 FP inh	H9c2 protect
COC(=O)[C@]12C[C@H](CC(=O)NCCCCc3ccccc3)C(=O)N(CCc3ccc(OC)c(OC)c3)C1=C[C@H](C1CCCC1)O[C@@H]2C	·	–	·	·	–	·
COc1cc(NC(=O)c2cc3c(C)nc4ccccc4c3o2)cc(OC)c1OC	–	–	–	–	–	66
COc1ccc(N2CC(C(=O)NCc3ccccc3)CC2=O)cc1 (centres undefined)	–	–	–	–	–	–
CCN1CCN(Cc2ccc(NC(=O)c3ccc(C)c(NC(=O)c4cncc(-c5cccs5)c4)c3)cc2C(F)(F)F)CC1	–	·	117	–	·	–
O=C(NCc1n[nH]c(=O)c2ccccc12)C1CC(=O)N(c2ccc(Cl)cc2)C1 (centres undefined)	–	–	–	–	–	59
CCOc1ccccc1C(=O)N1CCC(Oc2cccnc2)CC1	·	–	·	·	–	·
COc1ccc(CN2C(=O)CN(S(C)(=O)=O)CC2(C)C(=O)NC(C)C)cc1 (centres undefined)	·	–	·	–	–	·
COC(=O)[C@]12C[C@H](CC(=O)NCCCCc3ccccc3)C(=O)N(Cc3ccc(Cl)cc3Cl)C1=C[C@H](C1CCCC1)O[C@@H]2C	·	–	·	·	–	·
O=C(N/N=C/c1c(O)ccc2ccccc12)c1ccc[n+](CCO)c1	–	–	·	–	–	56
CCN1CCN(Cc2ccc(NC(=O)c3ccc(C)c(NC(=O)c4cc(-c5ccc(Br)cc5)n[nH]4)c3)cc2C(F)(F)F)CC1	–	–	66	–	–	–
COCc1cn(-c2cccc(-c3noc4c3C(=O)N(CC(=O)N3CCOCC3)CC4)c2)nn1	·	–	·	·	–	·
COC(=O)c1cc2c(c3c4ccccc4n(S(=O)(=O)c4cccc(C)c4)c13)C(=O)N(Cc1ccc(N(C)C)cc1)C2	·	–	·	·	–	·
Cc1cc(C)c2sc(NC(=O)c3ccc([N+](=O)[O-])o3)nc2c1	–	–	56.8	–	–	–
O=C(N/N=C\c1cn(-c2ccccc2)nc1-c1ccccc1)c1ccc2c(c1)OCO2	–	–	–	–	–	52.5
Cc1ccc2ccc(C(Nc3cccc(C(F)(F)F)c3)c3cccnc3)c(O)c2n1 (centres undefined)	–	–	–	–	–	84
Cc1ccc(S(=O)(=O)/N=C/c2cc(Br)ccc2O)cc1	–	–	–	–	–	54
O=C(CCl)Nc1ccc(N=Nc2ccccc2)cc1	–	–	·	–	–	–
CCOc1cccc(CNc2ccc(O)cc2)c1OCc1ccc(Cl)cc1	–	–	–	–	15.3	–
Cc1ccc(OCC(=O)N/N=C/c2cccc3cccnc23)cc1	–	–	–	–	–	55.9
O=C(Nc1nc(-c2ccc(S(=O)(=O)N3CCCC3)cc2)cs1)C1COc2ccccc2O1 (centres undefined)	–	–	–	–	–	66.0
c1nc(NCC2CCCOC2)c2cc(-c3ccc4c(c3)OCO4)ccc2n1 (centres undefined)	·	–	·	·	–	·
CC(C)N=c1cc2n(-c3ccc(Cl)cc3)c3ccccc3nc-2cc1Nc1ccc(Cl)cc1	–	–	137.1	–	–	–
COc1cc(/C=C/c2nc(-c3ccccc3O)n[nH]2)cc(OC)c1OC	–	–	–	–	–	65.6
CC(C)C(NC(=O)C(C)N1C(=O)c2ccccc2C1=O)c1ccccc1 (centres undefined)	–	–	·	–	–	–
NC(=O)c1cccc(Nc2nc(C(N)CCc3ccccc3)cs2)n1 (centres undefined)	·	–	–	–	–	77
SMILES	DAGLB inh	Tn7 DDE FP	H9c2 TAG inh	MT1-MMP act inh	DDE Tn6 FP inh	H9c2 protect
O=C1/C(=N\S(=O)(=O)c2cccs2)C([n+]2ccccc2)=C([O-])c2ccccc21	–	–	75.9	–	–	–
COc1ccc(S[C@]2(C(=O)N3CCN(c4ncccn4)CC3)CC(=O)N(C(=O)C3CC3)[C@@H]2c2ccc(OC)cc2)cc1	·	–	·	·	–	·
COCCn1cnc2c(c1=O)c1nc3ccccc3nc1n2/N=C/c1cccc(OC)c1	–	–	–	–	–	51.8
COC(=O)c1cc(-c2ccccc2OC)c(=O)n2c1CCC2	·	–	·	·	–	·
O=C(c1ccc(Br)cc1)c1cc([N+](=O)[O-])ccc1N1CCCCC1	–	–	59	–	–	–
C[C@@H]1[C@@H](c2ccccc2)c2cc3ccccc3nc2C(=O)C[C@@H]1C(=O)N1CCCC1	·	–	·	·	–	·
CCN(CC)CCn1nc2c3c(cccc3c1=O)-c1ccccc1-2	–	–	–	–	–	–
COc1ccc(N(C(=O)c2cccc([N+](=O)[O-])c2)S(=O)(=O)c2cccs2)cc1	–	–	–	–	–	50.8
O=C(CN1C(=O)C2CCCCC2C1=O)Nc1nc(-c2ccccn2)cs1 (centres undefined)	–	–	–	–	–	–
COc1cccc(/C=N/NC(=O)CSc2nnc(C)n2-c2ccccc2)c1O	–	–	–	–	–	80
CCN1CCN(Cc2ccc(NC(=O)c3cc(NC(=O)c4cncc(-c5ccc(C#N)cc5)c4)cc(OC)c3)cc2C(F)(F)F)CC1	–	–	95	–	–	–
COc1cccc(-c2cnc3c(NC(C)=O)cc(-c4ccccc4OC)cn23)c1	·	–	–	–	–	–
COc1ccc(-c2csc(NC(=O)c3ccc(OCC(=O)N4CCOCC4)c(OC)c3)n2)cc1OC	–	–	·	–	–	80.7
CN1CCN(c2ccc(NC(=O)COc3ccccc3[N+](=O)[O-])cc2)CC1	–	–	–	–	–	–
O=C(N/N=C/c1ccccn1)c1cc(-c2cccc3ccccc23)n[nH]1	–	–	–	–	–	56.3
CCN(C[C@H]1N[C@@](CC)(C(=O)OC)[C@H]2C(=O)N(Cc3ccccc3)C(=O)[C@@H]12)C(=O)c1ccc(C(C)(C)C)cc1	–	–	–	–	–	63
O=C(O)c1ccc(CSc2nnnn2-c2ccc(F)cc2)cc1	–	–	·	–	–	–
Cc1cc(C(=O)N/N=C/c2cc(Br)ccc2OC(=O)c2ccccc2Cl)n[nH]1	–	–	–	–	–	51
C=CCN(CC#CC(=C)C)Cc1ccccc1	·	–	·	·	–	·
O=C1[C@@H](c2ccccc2)CC[C@@H]2C=CC[C@H]3CCN1[C@@H]32	·	–	·	–	–	·
COc1cccc(/C=N/Nc2cc(N3CCOCC3)ncn2)c1O	–	–	71	–	–	–
Oc1ccccc1C(Nc1nccs1)c1ccc2cccnc2c1O (centres undefined)	–	–	52	–	–	–
Cc1ccc2ccc(C(Nc3ccccc3)c3ccccc3)c(O)c2n1 (centres undefined)	·	–	·	–	–	·
CC(C)C(=O)N1CCN(c2ccc(NC(=O)COc3ccccc3[N+](=O)[O-])cc2)CC1	·	–	·	–	–	72
CN(CC(=O)Nc1cccc(F)c1)C(=O)CCCc1nc2ccccc2c(=O)[nH]1	–	–	–	–	–	60.4
SMILES	DAGLB inh	Tn7 DDE FP	H9c2 TAG inh	MT1-MMP act inh	DDE Tn6 FP inh	H9c2 protect
O=C(NCc1cccnc1)C1CC(=O)N(c2ccc(Cl)cc2)C1 (centres undefined)	–	–	–	–	–	–
CC(C)(C)OC(=O)NCc1ccccc1/C=C/S(=O)(=O)NCc1ccc(F)cc1	·	–	·	·	–	·
CC(=O)N1C[C@@H](c2c[nH]c3ccccc23)C=C[C@H]1C(=O)NS(=O)(=O)c1ccc(C)cc1	·	–	·	·	–	·
CCN1CCN(Cc2ccc(NC(=O)c3ccc(C)c(NC(=O)c4nccn4C)c3)cc2C(F)(F)F)CC1	–	–	–	–	–	–
O=C(c1cccc(F)c1)N(Cc1ccccn1)CC1CCCO1 (centres undefined)	·	–	·	·	–	·
Cc1ccc2ccc(C(Nc3ccccn3)c3ccccc3)c(O)c2n1 (centres undefined)	–	–	–	–	–	88
O=C(NN=Cc1c(O)ccc2ccccc12)c1ccncc1	–	–	–	–	–	–
O=C1OC=NC1=Cc1ccccc1	–	–	–	–	–	–
O=C(O)c1ccccc1NC(c1ccccc1)c1ccc2cccnc2c1O (centres undefined)	–	–	–	–	–	59

High-throughput results from PubChem.
